# Bioassay records deposited in PubChem BioAssay by several laboratories.
# Bim-Bcl-B: human Bim-Bcl-B interaction inhibition; bead-based flow cytometry, Bim peptide-Bcl-B binding; hit rate 0.073% among 190,000; inhibition, % at 10 µM;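 also: 0% = tracer peptide without compound and 100% = reference inhibitor peptide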
# Bcl-W Bim block: disrupts Bim peptide binding to human Bcl-W. Q92843. bead-based flow cytometry. inhibition, % at 10 µM. hit rate 0.02% among 190,000;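 also: 0% = bound tracer without compound and 100% = peptide blocker; higher means less fluorescent Bim peptide bound to Bcl-W beads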
# Bim-Bcl-XL: inhibitors of Bim-Bcl-XL interaction, human; Bim peptide-Bcl-XL binding, bead flow cytometry, fluorescence; inhibition, % at 10 µM; hit rate 0.04% among 190,000; Q07817
# Biofilm kill mix: mixture kills Candida albicans biofilm cells | C. albicans biofilm persisters + clotrimazole, fluorescence viability; primary screen in compound mixtures of four per well | inhibition, % at 7.6 µM | hit rate 0.02% among 120,000;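 active = inhibition above 30.3% in the primary screen of four-compound pools, then above 30% when the compound was retested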;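 also: compounds exposed to preformed 24 h biofilms for 48 h; 0% = untreated biofilm control and 100% = clotrimazole plus chlorhexidine kill blank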
#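 Probe or stimulus – Clotrimazole 50 µg/mL co-treatment · System – C. albicans biofilms · Schedule – 24 h biofilm formation, then 48 h compound exposure, 37 °C · Evaluation – percent inhibition of biofilm viability · Technique – 2-h Alamar Blue fluorescence, 535/590 nm excitation/emission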
# Bim-Bcl-2: inhibitors of Bim-Bcl-2 interaction, human. Bead-based flow cytometry, Bim peptide-Bcl-2 binding. inhibition, % at 10 µM. hit rate 0.06% among 190,000; in the data active = inhibition above about 40%;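 also: 0% = no compound wells with probe peptide and 100% = reference peptide inhibitor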
# Target sequence (P10415 whole entry, looked up): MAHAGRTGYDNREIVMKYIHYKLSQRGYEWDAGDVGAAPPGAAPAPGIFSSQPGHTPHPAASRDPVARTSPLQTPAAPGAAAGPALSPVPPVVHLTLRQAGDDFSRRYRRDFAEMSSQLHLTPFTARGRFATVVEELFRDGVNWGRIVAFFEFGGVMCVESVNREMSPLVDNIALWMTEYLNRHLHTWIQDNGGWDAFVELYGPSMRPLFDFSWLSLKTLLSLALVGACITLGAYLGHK
# Bfl-1 Bim block: disrupts Bim binding to human Bfl-1; hit rate 0.12% among 190,000; Bead-based flow cytometry, Bim-Bfl-1 binding inhibition; inhibition, % at 10 µM; Q16548;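 also: 0% = wells without compound plus tracer and 100% = blocker peptide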
# Target sequence (Q16548 whole entry, looked up): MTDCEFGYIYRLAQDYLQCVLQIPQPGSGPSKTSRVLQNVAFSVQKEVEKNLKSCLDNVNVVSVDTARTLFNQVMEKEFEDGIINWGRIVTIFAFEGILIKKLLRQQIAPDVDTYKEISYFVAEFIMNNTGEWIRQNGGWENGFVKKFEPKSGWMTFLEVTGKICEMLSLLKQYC
# The depositor's hits bear a star; / = no result shown. An excerpt weighted towards active compounds, which were near 0.17% of everything screened. Rule as the data show it, unless noted: active = inhibition above about 40%.
SMILES,Bim-Bcl-B,Bcl-W Bim block,Bim-Bcl-XL,Biofilm kill mix,Bim-Bcl-2,Bfl-1 Bim block
COc1ccc(/C=N/n2cc(-c3ccccc3)nc2N)cc1,84*,12,19,/,84*,65*
CCCCNC(=O)C(Cc1ccccc1)NS(=O)(=O)c1ccc2c(c1)c(=O)n(C)c(=O)n2C (stereo unspecified),0,1,0,/,1,-5
Cc1cc(C)c(S(=O)(=O)NNC(=O)C2CCN(Cc3ccccc3)CC2)c(C)c1,-1,-2,-1,/,-2,-2
CCOc1cc(S(=O)(=O)NCc2ccncc2)ccc1Cl,-2,0,0,16,-1,-5
CC(C)=C1C(=O)NN(c2cccc(Cl)c2)C1=O,0,-2,-9,19,2,4
COc1ccccc1-n1c(-c2ccc(Cl)cc2)c[nH]c1=S,42*,-2,-5,9,0,5
CCC(=O)N(CC)C1=C(O)c2ccccc2C(=O)C1=O,11,10,5,/,7,52*
Cc1ccc(/C=C/C2=Cc3c(sc(NC(=O)CSc4n[nH]c(N)n4)c3C#N)C(C)(C)C2)o1,7,26,16,/,19,47*
Cc1ccccc1/C=N/N1CCN(c2ccccc2)CC1,0,0,-2,6,0,1
Clc1ccc2c(N/N=C/c3cccc(Br)c3)ccnc2c1,29,13,0,10,37,33
CCN=c1scc(C)n1/N=C/c1ccc(O)c(O)c1O,-2,21,8,/,19,51*
Cc1cc(C)c(C)c(Oc2ncnc(N)c2[N+](=O)[O-])c1,-4,-1,-2,8,-2,-1
Cc1ccc(N=C2NC(=O)/C(=C/C=C/c3ccco3)S2)cc1,0,15,4,-17,20,52*
COc1ccc(N(C)C(=O)c2ccc3snnc3c2)cc1,-4,0,-4,/,-8,-6
Cc1ccc(NCC(=O)c2ccccc2)cc1Cl,5,0,13,/,13,9
CC(=O)N1CCN(c2c(F)c(F)c(C(F)(F)F)c(F)c2F)CC1,-6,-4,0,62*,-4,-6
COc1nccc(C(F)(F)F)c1C(=O)NC(=O)Nc1ccccc1,/,/,/,13,/,/
COc1cccc(-c2nnc(SCC3CNC(=O)O3)n2-c2ccc(Cl)cc2)c1 (stereo unspecified),-4,-1,-4,11,-8,-6
Cc1cccc(NNC(=O)c2c(F)cccc2Cl)c1,/,/,/,14,/,/
CNC(=S)N1N=C(c2ccc(C)cc2)CC1c1ccc(Br)cc1 (stereo unspecified),-8,0,0,/,-7,-11
CC(C)CN1C(=O)/C(=C/c2ccco2)NC1=S,-23,6,3,8,11,47*
Cc1ccc(-c2c3c([nH]c(=S)c2C#N)CCCC3)o1,-5,20,5,/,11,41*
Cc1nnc(NCc2n[nH]c(=O)c3ccccc23)c2ccccc12,57*,4,0,/,0,5
CCOC(=O)c1cc2c(=O)n3ccccc3nc2n(Cc2ccco2)c1=NC(=O)c1cccnc1,5,5,3,/,6,14
O=C(c1ccccc1NS(=O)(=O)c1ccc(Br)s1)N1CCCC1,-3,31,38,/,27,49*
SMILES,Bim-Bcl-B,Bcl-W Bim block,Bim-Bcl-XL,Biofilm kill mix,Bim-Bcl-2,Bfl-1 Bim block
CCOC(=O)c1cc2c(=O)n3cccc(C)c3nc2n(Cc2ccco2)c1=NC(=O)c1cccnc1,12,20,9,/,14,40*
Cc1nc2ncccn2c1-c1csc(Nc2ccc(O)cc2)n1,33,35,62*,1,13,19
O=[N+]([O-])c1ccc(-c2cnc(SC(c3ccccc3)c3ccccc3)[nH]2)cc1,-12,-5,-5,23,-8,-10
Cc1cc(NC(=O)c2c(C)noc2C)no1,/,/,/,20,/,/
Cn1ccc(-c2ccccc2)n1,-2,-1,-3,11,2,-3
O=C(O)CC1S/C(=N/N=C/C=C/c2ccccc2)NC1=O (stereo unspecified),-6,-3,-10,19,-5,-6
Cc1ccc(OC(=O)c2ccc3snnc3c2)cc1,81*,11,14,/,81*,62*
